Assay results published in ChEMBL document CHEMBL2440113, “Synthesis, radiofluorination, and in vivo evaluation of novel fluorinated and iodinated radiotracers for PET imaging and targeted radionuclide therapy of melanoma” (J Med Chem, 2013).

Tests used:
[1] = system: Nucleic Acid; test: Ratio of drug level in tumor to muscle in C57BL/6J mouse harboring mouse B16-Bl6 cells at 9 to 12 MBq, iv after 1 hr by PET analysis; type: ADME, organism-based; settings: in vivo
Procedure, shortened: (§1)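 Ex vivo biodistribution. C57BL/6J mice bearing subcutaneous B16Bl6 tumours (3x10⁵ cells, shoulder), day 10 or 14, received [18F]tracer iv (9-12 MBq). They were killed by CO₂ at 1, 2 or 3 h. Tumours and organs were excised, weighed and gamma-counted. Results are decay-corrected % ID/g; ratios are tumour over tissue. n=3-6 per group; mean ± SD.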

[2] = system: Brain; test: Biodistribution in brain of C57BL/6J mouse harboring mouse B16-Bl6 cells at 9 to 12 MBq, iv after 2 hrs by PET analysis; type: ADME, organism-based; settings: in vivo
Procedure, shortened: (§2)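 Ex vivo dissection in B16Bl6-bearing C57BL/6J mice (3x10⁵ cells s.c. right shoulder), done at day 10 or 14 after implantation. The ¹⁸F tracer was given i.v. at 9-12 MBq. Mice were killed by CO₂ at 1, 2 or 3 h. Tumor, organs and tissues were excised, weighed and gamma-counted, then decay-corrected and expressed as %ID/g. n=3-6 per group; mean ± SD.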

[3] = system: Mus musculus; test: Biodistribution in small intestine of C57BL/6J mouse harboring mouse B16-Bl6 cells at 9 to 12 MBq, iv after 3 hrs by PET analysis; type: ADME, organism-based; settings: in vivo; procedure, shortened: as §2
[4] = system: Zone of skin; test: Biodistribution in skin of C57BL/6J mouse harboring mouse B16-Bl6 cells at 9 to 12 MBq, iv after 3 hrs by PET analysis; type: ADME, organism-based; settings: in vivo; procedure, shortened: as §2
[5] = system: Mus musculus; test: Biodistribution in cecum of C57BL/6J mouse harboring mouse B16-Bl6 cells at 9 to 12 MBq, iv after 3 hrs by PET analysis; type: ADME, organism-based, Caecum; settings: in vivo; procedure, shortened: as §2
[6] = system: Muscle tissue; test: Biodistribution in muscle of C57BL/6J mouse harboring mouse B16-Bl6 cells at 9 to 12 MBq, iv after 1 hr by PET analysis; type: ADME, organism-based; settings: in vivo; procedure, shortened: as §2
[7] = system: Kidney; test: Biodistribution in kidney of C57BL/6J mouse harboring mouse B16-Bl6 cells at 9 to 12 MBq, iv after 1 hr by PET analysis; type: ADME, organism-based; settings: in vivo; procedure, shortened: as §2
[8] = system: Heart; test: Biodistribution in heart of C57BL/6J mouse harboring mouse B16-Bl6 cells at 9 to 12 MBq, iv after 3 hrs by PET analysis; type: ADME, organism-based; settings: in vivo; procedure, shortened: as §2
[9] = system: Bone; test: Biodistribution in bones of C57BL/6J mouse harboring mouse B16-Bl6 cells at 9 to 12 MBq, iv after 3 hrs by PET analysis; type: ADME, organism-based, Bone element; settings: in vivo; procedure, shortened: as §2
[10] = system: Bone; test: Biodistribution in bones of C57BL/6J mouse harboring mouse B16-Bl6 cells at 9 to 12 MBq, iv after 1 hr by PET analysis; type: ADME, organism-based, Bone element; settings: in vivo; procedure, shortened: as §2
[11] = system: Spleen; test: Biodistribution in spleen of C57BL/6J mouse harboring mouse B16-Bl6 cells at 9 to 12 MBq, iv after 3 hrs by PET analysis; type: ADME, organism-based; settings: in vivo; procedure, shortened: as §2
[12] = system: Heart; test: Biodistribution in heart of C57BL/6J mouse harboring mouse B16-Bl6 cells at 9 to 12 MBq, iv after 1 hr by PET analysis; type: ADME, organism-based; settings: in vivo; procedure, shortened: as §2
[13] = system: Bone; test: Biodistribution in bones of C57BL/6J mouse harboring mouse B16-Bl6 cells at 9 to 12 MBq, iv after 2 hrs by PET analysis; type: ADME, organism-based, Bone element; settings: in vivo; procedure, shortened: as §2
[14] = system: Mus musculus; test: Ratio of drug level in tumor to muscle in C57BL/6J mouse harboring mouse B16-Bl6 cells at 9 to 12 MBq, iv after 2 hrs by PET analysis; settings: in vivo
[15] = system: Mus musculus; test: Biodistribution in tumor of C57BL/6J mouse harboring mouse B16-Bl6 cells at 9 to 12 MBq, iv after 3 hrs by PET analysis; type: ADME, organism-based, Neoplasm; settings: in vivo; procedure, shortened: as §1
[16] = system: Pancreas; test: Biodistribution in pancreas of C57BL/6J mouse harboring mouse B16-Bl6 cells at 9 to 12 MBq, iv after 3 hrs by PET analysis; type: ADME, organism-based; settings: in vivo; procedure, shortened: as §2
[17] = Octanol-water partition coefficient, log D of the compound at pH 7.4; type: physicochemical
Procedure, shortened: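 About 74 kBq radiotracer was shaken in PBS pH 7.4 / octanol (1:1 mL), vortexed 1 min three times at room temperature, then centrifuged (3,000 rpm, 5 min). Both phases were gamma-counted. Three independent experiments in duplicate.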

[18] = system: Mus musculus; test: Biodistribution in tumor of C57BL/6J mouse harboring mouse B16-Bl6 cells at 9 to 12 MBq, iv after 1 hr by PET analysis; type: ADME, organism-based, Neoplasm; settings: in vivo; procedure, shortened: as §1
[19] = system: Mus musculus; test: Ratio of drug level in tumor to blood in C57BL/6J mouse harboring mouse B16-Bl6 cells at 9 to 12 MBq, iv after 2 hrs by PET analysis; settings: tumour
[20] = system: Blood; test: Biodistribution in blood of C57BL/6J mouse harboring mouse B16-Bl6 cells at 9 to 12 MBq, iv after 3 hrs by PET analysis; type: ADME, organism-based; settings: in vivo; procedure, shortened: as §2
[21] = system: Mus musculus; test: Biodistribution in small intestine of C57BL/6J mouse harboring mouse B16-Bl6 cells at 9 to 12 MBq, iv after 1 hr by PET analysis; type: ADME, organism-based; settings: in vivo; procedure, shortened: as §2
[22] = system: Muscle tissue; test: Biodistribution in muscle of C57BL/6J mouse harboring mouse B16-Bl6 cells at 8 to 12 MBq, iv after 1 hr by PET analysis; type: ADME, organism-based; settings: in vivo
Procedure, shortened: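 C57BL/6J mice were inoculated s.c. on the right shoulder with 3x10⁵ B16Bl6 cells in PBS under isoflurane, and imaged at day 10 or 14 (tumor volume 431.8 ± 154.3 mm³). The ¹⁸F tracer was given i.v. via tail vein, 8-12 MBq (methods: 9-12 MBq/0.15 mL). Under ketamine/xylazine i.p., a 25-min whole-body static PET scan ran at 1 h. ROI %ID/g = counts/g/min ÷ injected dose. n=2-8; mean ± SD.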

[23] = system: Lung; test: Biodistribution in lung of C57BL/6J mouse harboring mouse B16-Bl6 cells at 9 to 12 MBq, iv after 2 hrs by PET analysis; type: ADME, organism-based; settings: in vivo; procedure, shortened: as §2
[24] = Ratio of drug level in tumor to muscle in C57BL/6J mouse harboring mouse B16-Bl6 cells at 8 to 12 MBq, iv after 1 hr by PET analysis; type: ADME, organism-based; settings: in vivo
Procedure, shortened: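 Static whole-body PET at 1 h after tail-vein injection of [18F]tracer (9-12 MBq/0.15 mL) in C57BL/6J mice carrying subcutaneous B16Bl6 shoulder tumours (3x10⁵ cells), imaged day 10 or 14. Mice under ketamine/xylazine ip. 25 min acquisition, OSEM reconstruction. ROI % ID/g = counts/g/min ÷ injected dose; ratios = tumour % ID/g ÷ organ % ID/g. n=2-8; mean ± SD.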

[25] = system: Pancreas; test: Biodistribution in pancreas of C57BL/6J mouse harboring mouse B16-Bl6 cells at 9 to 12 MBq, iv after 2 hrs by PET analysis; type: ADME, organism-based; settings: in vivo; procedure, shortened: as §2
[26] = system: Brain; test: Biodistribution in brain of C57BL/6J mouse harboring mouse B16-Bl6 cells at 9 to 12 MBq, iv after 1 hr by PET analysis; type: ADME, organism-based; settings: in vivo; procedure, shortened: as §2
[27] = system: Brain; test: Biodistribution in brain of C57BL/6J mouse harboring mouse B16-Bl6 cells at 9 to 12 MBq, iv after 3 hrs by PET analysis; type: ADME, organism-based; settings: in vivo; procedure, shortened: as §2

Ratio [1] | Drug uptake [2] | Drug uptake [3] | Drug uptake [4] | Drug uptake [5] | Drug uptake [6] | Drug uptake [7] | Drug uptake [8] | Drug uptake [9] | Drug uptake [10] | Drug uptake [11] | Drug uptake [12] | Drug uptake [13] | Ratio [14] | Drug uptake [15] | Drug uptake [16] | logD [17] | Drug uptake [18] | Ratio [19] | Drug uptake [20] | also measured | Structure (SMILES)
12.12 | 1.39 % ID/g | 3.91 % ID/g | 1.05 % ID/g | 10.79 % ID/g | 1.17 % ID/g | 3.46 % ID/g | 2.32 % ID/g | 3.27 % ID/g | 1.4 % ID/g | 1.87 % ID/g | 2.72 % ID/g | 1.96 % ID/g | 14.46 | 11.55 % ID/g | 1.33 % ID/g | 1.52 | 14.05 % ID/g | 12.19 | 0.8 % ID/g | Drug uptake [21]: 7.58 % ID/g; Drug uptake [22]: 1.37 % ID/g; Drug uptake [23]: 1.65 % ID/g; Ratio [24]: 11.04; Drug uptake [25]: 1.33 % ID/g; Drug uptake [26]: 1.82 % ID/g; Drug uptake [27]: 1.37 % ID/g | CCN(CCNC(=O)c1cnc2cc(I)ccc2n1)CCOCCOCCOCC[18F]
9.48 | 1.03 % ID/g | 18.62 % ID/g | 1.47 % ID/g | 29.31 % ID/g | 1.07 % ID/g | 3.6 % ID/g | 3 % ID/g | 3.61 % ID/g | 1.82 % ID/g | 2.35 % ID/g | 1.58 % ID/g | 2.13 % ID/g | 5.75 | 6.76 % ID/g | 1.81 % ID/g | 0.95 | 9.81 % ID/g | 4.01 | 0.99 % ID/g | Drug uptake [21]: 16.68 % ID/g; Drug uptake [22]: 1.01 % ID/g; Drug uptake [23]: 1.72 % ID/g; Ratio [24]: 6.62; Drug uptake [25]: 1.56 % ID/g; Drug uptake [26]: 1.03 % ID/g; Drug uptake [27]: 1.72 % ID/g | CCN(CCNC(=O)c1cnc2cc(I)ccc2n1)CCOCCOCCOCCOCCOCCOCCOCC[18F]
